Results from ChEMBL document CHEMBL1129541, “Synthesis and DNA interactions of benzimidazole dications which have activity against opportunistic infections” (J Med Chem, 1996).

Key:
Nucleic Acid [1] = assay: Thermal melting temperature determined for (dG-C)4 at a concentration of 3*10e-6 M base pairs at a ratio of 0.6 compound per base pair; type: nucleic-acid assay
In short: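 d(G-C)4 at 3×10^-6 M in duplex, in MES buffer (0.01 M MES, 1×10^-3 M EDTA, pH 6.2) with 0.1 M NaCl. Compound at 0.6 per base pair. The UV absorbance melting curve is recorded in 1 cm quartz cells, with temperature monitored by a thermistor in a reference cuvette.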

Nucleic Acid [2] = assay: Thermal melting temperature for poly(A).poly(U) at a concentration of 5*10e-5) M base pairs at a ratio of 0.6 compound per base pair; type: nucleic-acid assay
In short: (§1)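 Polymers at 5×10^-5 M base pairs in MES buffer (0.01 M MES, 1×10^-3 M EDTA, pH 6.2) with 0.1 M NaCl. Compound at 0.6 per base pair. Samples are in 1 cm reduced-volume quartz cells. UV absorbance melting curves are recorded, with temperature followed by a thermistor in a reference cuvette.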

Nucleic Acid [3] = assay: Thermal melting temperature determined for poly(dA).poly(dT) at a concentration of 5*10e-5) M base pairs at a ratio of 0.6 compound per base pair; type: nucleic-acid assay; in short: as §1
Nucleic Acid [4] = assay: Binding constant for the sequence d(CGGAATTCGCG)2; set-up: unit not given here
Nucleic Acid [5] = assay: Thermal melting temperature for (dCGCGAATTCGCG)2 at a concentration of 3*10e-6 M base pairs at a ratio of one compound per oligomer duplex

Compound | ΔTm (Nucleic Acid [1]) | ΔTm (Nucleic Acid [2]) | ΔTm (Nucleic Acid [3]) | K (Nucleic Acid [4]) | ΔTm (Nucleic Acid [5])
N=C(N)c1ccc2[nH]c(CCCCc3nc4cc(C(=N)N)ccc4[nH]3)nc2c1 | 0.5 | -0.6 | 24.4 | 1.3e+07 | 10
N=C(N)c1ccc2nc(Cc3nc4ccc(C(=N)N)cc4[nH]3)[nH]c2c1 | 0 | -0.8 | 4.9 | 930000 | 2.8
N=C(N)c1ccc2[nH]c(/C=C/c3nc4cc(C(=N)N)ccc4[nH]3)nc2c1 | -1.5 | 0 | > 26 | 5.3e+08 | 22.8
N=C(N)c1ccc(OCCCCCOc2ccc(C(=N)N)cc2)cc1 | 0 | 0 | 12.8 | 2.3e+06 | 4.8
N=C(N)c1ccc(-c2cc3ccc(C(=N)N)cc3[nH]2)cc1 | 2.5 | 3.9 | > 26 | 4.5e+08 | 22.2

Results, then the compound that gave them:

ΔTm (Nucleic Acid [1]) | ΔTm (Nucleic Acid [2]) | ΔTm (Nucleic Acid [3]) | K (Nucleic Acid [4]) | ΔTm (Nucleic Acid [5]) | Compound
0.5 | -1.5 | 25.5 | 5.2e+06 | 7.1 | c1cc2[nH]c(CCCCc3nc4cc(C5=NCCN5)ccc4[nH]3)nc2cc1C1=NCCN1
0 | 0 | > 26 | 2e+09 | 28.5 | c1cc2[nH]c(-c3ccc4[nH]c(CCc5nc6cc(-c7nc8cc(C9=NCCN9)ccc8[nH]7)ccc6[nH]5)nc4c3)nc2cc1C1=NCCN1
0 | 0 | > 26 | 3.1e+08 | 20.8 | c1cc2[nH]c(-c3ccc4[nH]c(CCCCc5nc6cc(-c7nc8cc(C9=NCCN9)ccc8[nH]7)ccc6[nH]5)nc4c3)nc2cc1C1=NCCN1
0 | 0 | > 26 | 4.5e+08 | 22.2 | N=C(N)c1ccc2[nH]c(-c3ccc4[nH]c(CCCCc5nc6cc(-c7nc8cc(C(=N)N)ccc8[nH]7)ccc6[nH]5)nc4c3)nc2c1
0.75 | -1.1 | > 26 | 7.6e+07 | 15.9 | N=C(N)c1ccc2[nH]c(CCc3nc4cc(C(=N)N)ccc4[nH]3)nc2c1
0 | -0.6 | 5.7 | 930000 | 2.8 | c1cc2[nH]c(Cc3nc4cc(C5=NCCN5)ccc4[nH]3)nc2cc1C1=NCCN1
0.7 | 0.9 | > 26 | 8.8e+07 | 16.4 | c1cc2[nH]c(CCc3nc4cc(C5=NCCN5)ccc4[nH]3)nc2cc1C1=NCCN1
